Activity calls are given as the source filed them. The rule behind the calls is not given here.
How the values were obtained:
[1] = species on record: Oryctolagus cuniculus; experiment: Inhibition of Hsp90 chaperoning activity in rabbit reticulocyte lysate assessed as progesterone receptor hormone binding activity by liquid scintillation counting analysis
Outline: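 Purified PR was bound to PR22 antibody-protein A-sepharose beads and mildly heat-denatured. Then 0.1 μM [3H]-progesterone was added for 3 h on ice, beads washed three times, and bound hormone counted by liquid scintillation.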

[2] = tested on: Hs-578T; experiment: Cytotoxicity against human Hs578T cells assessed as cell survival at 10 to 20 uM by MTS assay; type: functional, cell-based
[3] = tested on: MCF7; experiment: Cytotoxicity against human MCF7 cells assessed as cell survival at 10 to 20 uM by MTS assay; type: functional, cell-based
[4] = tested on: MDA-MB-231; experiment: Cytotoxicity against human MDA-MB-231 cells assessed as cell survival at 10 to 20 uM by MTS assay; type: functional, cell-based
[5] = tested on: MDA-MB-453; experiment: Cytotoxicity against human MDA-MB-453 cells assessed as cell survival at 10 to 20 uM by MTS assay; type: functional, cell-based
[6] = tested on: LNCaP; experiment: Cytotoxicity against human LNCAP cells assessed as cell survival at 10 to 20 uM by MTS assay; type: functional, cell-based
[7] = tested on: HeLa; experiment: Cytotoxicity against human HeLa cells assessed as cell survival at 10 to 20 uM by MTS assay; type: functional, cell-based
[8] = tested on: Hs-578T; experiment: Induction of Hsp70 overexpression in human Hs578T cells at 10 to 20 uM by Western blot analysis; type: functional, cell-based
Outline: (§1)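 Hs578T cells seeded in 6-well plates, treated the next day for 48 h, with medium and drug at the same concentration replaced every 24 h. Cells were harvested at 48 h and lysed, and 10 μg protein lysate was analysed by Western blot with specific antibodies, including rabbit anti-total GR.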

[9] = tested on: Hs-578T; experiment: Induction of glucocorticoid receptor degradation in human Hs578T cells at 10 to 20 uM by Western blot analysis; type: functional, cell-based; outline: as §1
[10] = tested on: Hs-578T; experiment: Induction of Hsp40 degradation in human Hs578T cells at 10 to 20 uM by Western blot analysis; type: functional, cell-based; outline: as §1
[11] = tested on: Hs-578T; experiment: Cytotoxicity against human Hs578T cells assessed as cell survival at 10 to 20 uM after 48 hrs by MTS assay; type: functional, cell-based
[12] = tested on: MDA-MB-231; experiment: Cytotoxicity against human MDA-MB-231 cells assessed as cell survival at 10 to 20 uM after 48 hrs by MTS assay; type: functional, cell-based
[13] = tested on: LNCaP; experiment: Cytotoxicity against human LNCAP cells assessed as cell survival at 10 to 20 uM after 48 hrs by MTS assay; type: functional, cell-based

inhibition [1]	Compound	Activity [2]	Activity [3]	Activity [4]	Activity [5]	Activity [6]	Activity [7]	Activity [8]	Activity [9]	Activity [10]	inhibition [11]	inhibition [12]	inhibition [13]
Active	C=CCNC1=C2C[C@@H](C)C[C@H](OC)[C@H](O)[C@@H](C)/C=C(\C)[C@H](OC(N)=O)[C@@H](OC)/C=C\C=C(/C)C(=O)NC(=CC1=O)C2=O	–	–	–	–	–	–	–	–	–	–	–	–
Active	CC[C@H](C)/C=C(C)/C=C/C1=CC2=C(Cl)C(=O)[C@](C)(O)C(=O)C2=CO1	–	–	–	–	–	–	–	–	–	Active	Active	Active

Compound	inhibition [1]	Activity [2]	Activity [3]	Activity [4]	Activity [5]	Activity [6]	Activity [7]	Activity [8]	Activity [9]	Activity [10]	inhibition [11]	inhibition [12]	inhibition [13]
CC[C@H](C)/C=C(C)/C=C/C1=CC2=C(Cl)C(=O)[C@](C)(OC(C)=O)C(=O)C2=CO1	Active	inactive	inactive	inactive	inactive	inactive	inactive	Active	Active	Active	–	–	–

Source: ChEMBL document CHEMBL3352052, “Bioactive metabolites from Chaetomium aureum: structure elucidation and inhibition of the Hsp90 machine chaperoning activity” (Bioorg Med Chem, 2015)
